Measured values: ChEMBL document CHEMBL2385029, “Cytotoxic activities of substituted 3-(3,4,5-trimethoxybenzylidene)-1,3-dihydroindol-2-ones and studies on their mechanisms of action” (Eur J Med Chem, 2013)
Active and inactive are the calls of the source. The calls are words filed in the database; no cut-off is given here.

Key:
[1] = Cytotoxicity against human ovarian cancer cells after 48 hrs; assay type: functional; conditions: Cancer cell lines; for CC50: read-out: LC50 (the source's name)
Summary of the method: (§1)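 NCI 60-cell panel, values averaged per subpanel. Compounds were dissolved in DMSO and first screened at a single 10⁻⁵ M dose. Active ones then went to five concentrations at ten-fold dilutions, top 10⁻⁴ M (10⁻³ M for some), with 48 h exposure.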

[2] = Cytotoxicity against human colon cancer cells after 48 hrs; assay type: functional; conditions: Cancer cell lines; summary of the method: as §1
[3] = Cytotoxicity against human renal cancer cells after 48 hrs; assay type: functional; conditions: Cancer cell lines
[4] = Cytotoxicity against human CNS cancer cells after 48 hrs; assay type: functional; conditions: Cancer cell lines; summary of the method: as §1
[5] = Cytotoxicity against human prostate cancer cells after 48 hrs; assay type: functional; conditions: Cancer cell lines; for CC50: read-out: LC50 (the source's name); summary of the method: as §1
[6] = Cytotoxicity against human melanoma cells after 48 hrs; assay type: functional; conditions: Melanoma cell; for CC50: read-out: LC50 (the source's name)
[7] = Cytotoxicity against human leukemia cells after 48 hrs; assay type: functional; conditions: Leukemia cell; for CC50: read-out: LC50 (the source's name)
[8] = Cytotoxicity against human breast cancer cells after 48 hrs; assay type: functional; conditions: Cancer cell lines; summary of the method: as §1
[9] = Inhibition of bovine brain tubulin assembly after 20 mins
[10] = Cytotoxicity against human NSCLC cells after 48 hrs; assay type: functional; conditions: for CC50: read-out: LC50 (the source's name); summary of the method: as §1
[11] = target: T1, NADPH oxidase 4 (Homo sapiens) (UniProt Q9NPH5); experiment: Inhibition of NOX4 in human nox2 silenced B1647 cells assessed as reduction of ROS production at 50 nM after 20 mins by DCFH-DA fluorescence assay; assay type: cell-based; conditions: 5 or 10 uM, in the assay text read “at 5 or 10 uM after 30 mins” for “at 50 nM after 20 mins”
T1 sequence (whole entry): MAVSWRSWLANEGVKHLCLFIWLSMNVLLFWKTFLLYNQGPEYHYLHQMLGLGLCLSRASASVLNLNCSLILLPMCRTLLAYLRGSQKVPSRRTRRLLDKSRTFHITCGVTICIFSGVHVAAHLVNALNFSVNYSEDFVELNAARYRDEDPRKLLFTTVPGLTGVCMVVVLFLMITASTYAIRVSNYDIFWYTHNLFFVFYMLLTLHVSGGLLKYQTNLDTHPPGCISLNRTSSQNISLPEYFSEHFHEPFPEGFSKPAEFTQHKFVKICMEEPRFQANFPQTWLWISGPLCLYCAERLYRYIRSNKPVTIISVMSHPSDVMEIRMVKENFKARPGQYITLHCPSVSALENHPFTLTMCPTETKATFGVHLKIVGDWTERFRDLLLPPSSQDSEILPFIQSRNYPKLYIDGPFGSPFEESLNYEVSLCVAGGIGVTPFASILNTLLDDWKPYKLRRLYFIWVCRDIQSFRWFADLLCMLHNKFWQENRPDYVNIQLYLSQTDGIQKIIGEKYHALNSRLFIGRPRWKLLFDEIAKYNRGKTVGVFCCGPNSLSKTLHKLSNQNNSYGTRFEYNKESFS
Summary of the method: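 B1647 cells nucleofected with Nox2 siRNA or scrambled siRNA (final 50 nM), used after 24–48 h. Compound treatment for 30 min, then 5 µM DCFH-DA loading for 20 min at 37 °C and DCF fluorescence read. Scrambled cells served as control.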

[12] = target: T1, NADPH oxidase 4 (Homo sapiens); experiment: Inhibition of NOX4 in human B1647 cells assessed as reduction of ROS production after 20 mins by DCFH-DA fluorescence assay; assay type: cell-based; conditions: in the assay text read “after 30 mins” for “after 20 mins”
Summary of the method: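 B1647 cells given compound (DMSO) at 5 or 10 µM for 30 min, then at 1 × 10⁶/mL washed twice in PBS and loaded with 5 µM DCFH-DA for 20 min at 37 °C. DCF fluorescence read in multiwell plate; four independent experiments.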

[13] = Inhibition of nox4 expression in human B1647 cells at 10 uM after 24 hrs by Western blot analysis relative to control; assay type: functional
Summary of the method: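 B1647 cells treated 24 h at 10 µM. Lysates (40 µg protein per lane) run on 10% SDS-PAGE and transferred to nitrocellulose. Blots probed with anti-Nox4, with β-tubulin as loading control, and detected by chemiluminescence. Bands quantified by densitometry in arbitrary units relative to control; three independent experiments.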

B1647 = experiment: Cytotoxicity against human B1647 cells at 5 to 10 uM after 24 hrs by MTT assay; assay type: functional, cell-based
Summary of the method: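 B1647 human AML cells grown in IMDM with 5% human serum (37 °C, 5% CO2); 10⁶ cells per well in 1 mL exposed to 5 or 10 µM compound (DMSO) for 24 h. MTT 0.5 mg/mL added for 4 h at 37 °C, formazan dissolved overnight in 10% SDS/0.01 M HCl, A570 read. Four independent experiments.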

| Structure (SMILES) | GI50 [1] | TGI [1] | CC50 [1] | GI50 [2] | LC50 [2] | GI50 [3] | LC50 [3] | GI50 [4] | LC50 [4] | TGI [4] | GI50 [5] | GI50 [6] | CC50 [6] | GI50 [7] | GI50 [8] | IC50 [9] | GI50 [10] | CC50 [10] | CC50 [7] | TGI [10] | further results |
| --- | --- | --- | --- | --- | --- | --- | --- | --- | --- | --- | --- | --- | --- | --- | --- | --- | --- | --- | --- | --- | --- |
| COc1ccc(CN2C(=O)/C(=C\c3cc(OC)c(OC)c(OC)c3)c3ccccc32)cc1 | 2.6 µM | 21.4 µM | 67.6 µM | 1.8 µM | 8.3 µM | 2 µM | 45.7 µM | 2.5 µM | 26.3 µM | 10.5 µM | 2.7 µM | 1.7 µM | 19.5 µM | 2.2 µM | 2.3 µM | > 20 µM | 2 µM | 38.9 µM | – | – | TGI [5]: 26.3 µM; TGI [7]: 27.5 µM; LC50 [8]: 93.3 µM; TGI [8]: 17.4 µM |
| COc1cc(/C=C2\C(=O)N(C)c3ccc(Cl)cc32)cc(OC)c1OC | 5.9 µM | 36.3 µM | 93.3 µM | 4 µM | 67.6 µM | 4.7 µM | 85.1 µM | 4.3 µM | 81.3 µM | 24.5 µM | 3.2 µM | 5 µM | 69.2 µM | 2.3 µM | 3.7 µM | > 20 µM | 7.4 µM | 85.1 µM | 67.6 µM | 28.2 µM | TGI [2]: 18.2 µM; TGI [5]: 11.2 µM; TGI [7]: 14.4 µM; TGI [8]: 17.4 µM |
| COc1cc(/C=C2\C(=O)Nc3ccc(Br)cc32)cc(OC)c1OC | 17 µM | 69.2 µM | – | 6.2 µM | – | 14.1 µM | – | 14.8 µM | – | 56.2 µM | 11 µM | 10.2 µM | – | 2.1 µM | 3.2 µM | > 20 µM | 9.5 µM | – | – | 77.6 µM | inhibition [11]: Active; TGI [3]: 75.9 µM; inhibition [12]: Dose-dependent effect; fold change (FC) [13]: 0.86; Activity (B1647): Active; TGI [8]: 45.7 µM |
| COc1cc(/C=C2\C(=O)Nc3cc(Cl)ccc32)cc(OC)c1OC | 1.9 µM | – | 17.4 µM | 0.8 µM | 22.9 µM | 1.6 µM | 14.1 µM | 1.6 µM | 18.6 µM | – | 1.5 µM | 1.9 µM | 19 µM | 0.5 µM | 0.8 µM | 15 µM | 2 µM | 29.5 µM | 56.2 µM | – | CC50 [5]: 17 µM; LC50 [8]: 31.6 µM |
| c1ccc2c(c1)[I+]c1ccccc1-2 [DIPHENYLENEIODONIUM] | – | – | – | – | – | – | – | – | – | – | – | – | – | – | – | – | – | – | – | – | fold change (FC) [13]: 0.73 |
| COc1cc(/C=C2\C(=O)Nc3c(Cl)ccc(Cl)c32)cc(OC)c1OC | – | – | – | – | – | – | – | – | – | – | – | – | – | – | – | – | – | – | – | – | Activity (B1647): Active |
| CC[C@]1(O)C[C@H]2CN(CCc3c([nH]c4ccccc34)[C@@](C(=O)OC)(c3cc4c(cc3OC)N(C=O)[C@H]3[C@@](O)(C(=O)OC)[C@H](OC(C)=O)[C@]5(CC)C=CCN6CC[C@]43[C@@H]65)C2)C1 [VINCRISTINE] | – | – | 316 µM | – | – | – | – | – | – | – | – | – | – | – | – | – | – | – | 631 µM | – | CC50 [5]: 316 µM |
| COc1ccc(OC)c2c1NC(=O)/C2=C\c1cc(OC)c(OC)c(OC)c1 | 4.6 µM | 23.4 µM | 77.6 µM | 4 µM | 41.7 µM | 4.5 µM | 54.9 µM | 5.5 µM | 54.9 µM | 20.4 µM | 4.3 µM | 5.2 µM | 44.7 µM | 2.6 µM | 2.2 µM | > 20 µM | 7.1 µM | 74.1 µM | 79.4 µM | 25.1 µM | TGI [2]: 15.5 µM; TGI [3]: 18.6 µM; TGI [5]: 22.9 µM; CC50 [5]: 58.9 µM; TGI [6]: 18.6 µM; TGI [7]: 14.1 µM; LC50 [8]: 64.6 µM |
| COc1ccc2c(c1)/C(=C\c1cc(OC)c(OC)c(OC)c1)C(=O)N2C | 3.5 µM | 28.2 µM | – | 2.6 µM | 63.1 µM | 3.2 µM | – | 2.4 µM | – | 14.1 µM | 2.6 µM | 3.1 µM | 85.1 µM | 1.4 µM | 2.7 µM | > 20 µM | 3.7 µM | 83.2 µM | 87.1 µM | 46.8 µM | TGI [2]: 16.6 µM |
| COc1cc(/C=C2/C(=O)N(C)c3ccc(O)cc32)cc(OC)c1OC | 5.5 µM | 26.3 µM | 79.4 µM | 4.3 µM | 47.9 µM | 5.7 µM | 70.8 µM | 4.3 µM | 53.7 µM | – | 2.8 µM | 4.9 µM | 43.6 µM | 2.2 µM | 3.2 µM | > 20 µM | 6.3 µM | 77.6 µM | 81.3 µM | 24.6 µM | TGI [2]: 18.2 µM; TGI [3]: 22.4 µM; CC50 [5]: 22.9 µM; TGI [6]: 16.2 µM; LC50 [8]: 61.7 µM; TGI [8]: 15.1 µM |
| COc1ccc(CN2C(=O)/C(=C/c3cc(OC)c(OC)c(OC)c3)c3cc(OC)ccc32)cc1 | 2.4 µM | – | 50.1 µM | 1.9 µM | 7.9 µM | 2.4 µM | 28.8 µM | 2.2 µM | 33.9 µM | – | 3.2 µM | 2.1 µM | 23.4 µM | 2.7 µM | 2.6 µM | > 20 µM | 2.3 µM | 33.1 µM | – | 11.2 µM | TGI [5]: 14.1 µM; CC50 [5]: 83.2 µM; TGI [7]: 27.5 µM; LC50 [8]: 79.4 µM; TGI [8]: 13.8 µM |
| COc1cc(/C=C2\C(=O)Nc3cc(OC(F)(F)F)ccc32)cc(OC)c1OC | 2.9 µM | 11.2 µM | 49 µM | 2.8 µM | 37.1 µM | 3.3 µM | 34.7 µM | 2.6 µM | 33.9 µM | – | 4.6 µM | 2.6 µM | 44.7 µM | 2.3 µM | 2.1 µM | > 20 µM | 2.9 µM | 51.3 µM | – | 14.1 µM | TGI [2]: 10.2 µM; TGI [3]: 12.6 µM; TGI [5]: 29.5 µM; CC50 [5]: 83.2 µM; TGI [6]: 10.7 µM; TGI [7]: 27.5 µM; LC50 [8]: 60.3 µM |
| COc1cc(/C=C2\C(=O)Nc3ccc(N(C)C)cc32)cc(OC)c1OC | 3.2 µM | – | 81.3 µM | 2.4 µM | 81.3 µM | 3.8 µM | 83.2 µM | 2.9 µM | 81.3 µM | 25.1 µM | 2.5 µM | 3.5 µM | – | 1.1 µM | 2.1 µM | > 20 µM | 4.2 µM | – | 81.3 µM | 41.7 µM | TGI [2]: 34.7 µM; TGI [5]: 43.6 µM; TGI [6]: 42.7 µM; Activity (B1647): Active; TGI [8]: 37.1 µM |
| COc1cc(/C=C2\C(=O)N(Cc3ccc(Cl)cc3)c3ccccc32)cc(OC)c1OC | 3.4 µM | 22.9 µM | 51.3 µM | 2.2 µM | 14.4 µM | 2.5 µM | 43.6 µM | 3.4 µM | 46.8 µM | 15.1 µM | 2.2 µM | 2.9 µM | 26.9 µM | 1.5 µM | 2.4 µM | > 20 µM | 3.4 µM | 56.2 µM | 50.1 µM | 14.4 µM | CC50 [5]: 33.1 µM; Activity (B1647): Active; LC50 [8]: 95.5 µM; TGI [8]: 12.9 µM |
